ChEMBL document CHEMBL1151726, “Interactions of antiviral indolo[2,3-b]quinoxaline derivatives with DNA” (2008)
Where “and” joins values, the source holds several entries; their conditions need not be identical. Equal values may be shown once. Calls of active or inactive are those of the source. No cut-off for these calls is given here.

What was measured:
[1] = system: Human betaherpesvirus 5; assay: Antiviral activity against human cytomegalovirus; type: functional
[2] = Ratio of binding constant K for 3 base pair binding site poly(dA-dT)2 DNA to binding constant K for calf thymus DNA
[3] = system: DNA; assay: Binding affinity to calf thymus DNA assessed as drug-DNA intercalation at 5 to 10 uM by absorption spectra analysis; type: nucleic-acid assay; details: Bos taurus
Method in brief: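 Ligands at 10 µM (monomeric) or 5 µM (dimeric) mixed 1:1 by volume with ct-DNA, 160 µM bases, in 10 mM phosphate pH 7.5, total Na+ 100 mM. Absorption spectra recorded at room temperature, several scans averaged.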

[4] = system: Nucleic Acid; assay: Binding affinity to poly(dA-dT)2 DNA assessed as drug-DNA intercalation at 5 to 10 uM by emission spectra analysis; type: nucleic-acid assay
Method in brief: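 Emission spectra recorded with and without poly(dA-dT)2 at 100 µM bases. Ligand at 10 µM (monomeric) or 5 µM (dimeric), room temperature, 10 mM phosphate pH 7.5, total Na+ 100 mM.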

[5] = Ratio of binding constant K for 4 base pair binding site poly(dA-dT)2 DNA to binding constant K for calf thymus DNA
[6] = Ratio of binding constant K for 2 base pair binding site poly(dA-dT)2 DNA to binding constant K for calf thymus DNA
[7] = system: DNA; assay: Binding affinity to calf thymus DNA assessed as drug-DNA intercalation at 5 to 10 uM by linear dichroism analysis; type: nucleic-acid assay; details: Bos taurus
Method in brief: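 Flow linear dichroism with calf thymus DNA at 160 µM bases, ligand 10 µM (monomeric) or 5 µM (dimeric), 10 mM phosphate pH 7.5, Na+ 100 mM, room temperature. Spectra taken over 200–650 nm and baseline-corrected by subtracting the non-oriented sample spectrum.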

[8] = Ratio of binding constant K for poly(dA-dT)2 DNA to binding constant K for calf thymus DNA

Compound	inhibition (INH) [1] [%]	Activity [3]	Activity [4]	further results
C[N+](C)(CCC[N+](C)(C)CCn1c2ccccc2c2nc3ccccc3nc21)CCn1c2ccccc2c2nc3ccccc3nc21.[Br-].[Br-]	100	Active	Active	Ratio [2]: 1.9
C[N+](C)(CCCCCC[N+](C)(C)CCn1c2ccccc2c2nc3ccccc3nc21)CCn1c2ccccc2c2nc3ccccc3nc21.[Br-].[Br-]	100	Active	Active	Ratio [5]: 3
Nc1nc2c(ncn2COC(CO)CO)c(=O)[nH]1 [GANCICLOVIR]	30	–	–	–
Cc1cc2nc3c4ccccc4n(CCN(C)C)c3nc2cc1C [listing 1 of 2 here]	–	Active	Active	Ratio [6]: 1.8 and 2.4; Activity [7]: inactive
Cc1cc2nc3c4ccccc4n(CCN(C)C)c3nc2cc1C [listing 2 of 2 here]	20	–	–	–
Cc1cc2nc3c4ccccc4n(CCN(C)C)c3nc2cc1C.Cl	100	–	–	–
Cc1cc2nc3c4cc(N)ccc4n(CCN(C)C)c3nc2cc1C.Cl	100	Active	Active	Ratio [8]: 1.7
Cc1cc2nc3c4ccccc4n(CCN(C)C)c3nc2cc1C.I	100	–	–	–
